According to ChEMBL document CHEMBL1131454 (J Med Chem, 1998):

Assays:
[1] = target: T1, Mineralocorticoid receptor (Homo sapiens, UniProt P08235); assay: Antagonistic activity was determined in Human mineralocorticoid receptor(hMR) of CV-1 cells in cotransfection assay.; type: functional, cell-based
T1 sequence (P08235 whole entry): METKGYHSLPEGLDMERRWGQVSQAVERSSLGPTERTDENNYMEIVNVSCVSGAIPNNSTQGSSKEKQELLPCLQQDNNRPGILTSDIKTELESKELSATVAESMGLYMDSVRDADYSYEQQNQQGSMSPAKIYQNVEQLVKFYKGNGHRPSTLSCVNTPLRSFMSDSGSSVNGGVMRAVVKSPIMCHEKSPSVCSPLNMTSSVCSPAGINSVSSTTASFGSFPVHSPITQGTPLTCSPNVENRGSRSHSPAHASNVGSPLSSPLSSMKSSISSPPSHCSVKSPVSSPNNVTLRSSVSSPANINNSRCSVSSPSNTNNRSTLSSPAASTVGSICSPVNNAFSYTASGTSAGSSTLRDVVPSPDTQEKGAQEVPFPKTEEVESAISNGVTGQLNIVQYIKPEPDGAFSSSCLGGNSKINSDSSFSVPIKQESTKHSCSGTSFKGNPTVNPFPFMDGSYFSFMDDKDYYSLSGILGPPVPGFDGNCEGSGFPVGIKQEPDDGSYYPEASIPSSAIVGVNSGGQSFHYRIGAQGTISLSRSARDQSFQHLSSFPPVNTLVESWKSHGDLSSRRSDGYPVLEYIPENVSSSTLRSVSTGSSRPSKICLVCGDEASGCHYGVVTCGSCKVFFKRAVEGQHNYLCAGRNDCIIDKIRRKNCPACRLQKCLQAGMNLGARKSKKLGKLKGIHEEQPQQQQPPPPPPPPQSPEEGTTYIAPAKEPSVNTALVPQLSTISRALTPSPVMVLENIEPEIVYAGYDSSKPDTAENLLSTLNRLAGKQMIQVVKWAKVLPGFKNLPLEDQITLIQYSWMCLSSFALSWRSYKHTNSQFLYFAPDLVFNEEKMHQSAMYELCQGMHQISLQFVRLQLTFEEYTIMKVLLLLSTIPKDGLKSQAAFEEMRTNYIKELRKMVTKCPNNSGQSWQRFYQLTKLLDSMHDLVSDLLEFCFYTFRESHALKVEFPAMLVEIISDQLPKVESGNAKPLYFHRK

Progesterone receptor [2] = target: T2, Progesterone receptor (Homo sapiens, UniProt P06401); assay: Antagonistic activity was determined in Human progesterone receptor(hPR) of CV-1 cells in cotransfection assay.; type: functional, cell-based
T2 sequence (P06401 whole entry): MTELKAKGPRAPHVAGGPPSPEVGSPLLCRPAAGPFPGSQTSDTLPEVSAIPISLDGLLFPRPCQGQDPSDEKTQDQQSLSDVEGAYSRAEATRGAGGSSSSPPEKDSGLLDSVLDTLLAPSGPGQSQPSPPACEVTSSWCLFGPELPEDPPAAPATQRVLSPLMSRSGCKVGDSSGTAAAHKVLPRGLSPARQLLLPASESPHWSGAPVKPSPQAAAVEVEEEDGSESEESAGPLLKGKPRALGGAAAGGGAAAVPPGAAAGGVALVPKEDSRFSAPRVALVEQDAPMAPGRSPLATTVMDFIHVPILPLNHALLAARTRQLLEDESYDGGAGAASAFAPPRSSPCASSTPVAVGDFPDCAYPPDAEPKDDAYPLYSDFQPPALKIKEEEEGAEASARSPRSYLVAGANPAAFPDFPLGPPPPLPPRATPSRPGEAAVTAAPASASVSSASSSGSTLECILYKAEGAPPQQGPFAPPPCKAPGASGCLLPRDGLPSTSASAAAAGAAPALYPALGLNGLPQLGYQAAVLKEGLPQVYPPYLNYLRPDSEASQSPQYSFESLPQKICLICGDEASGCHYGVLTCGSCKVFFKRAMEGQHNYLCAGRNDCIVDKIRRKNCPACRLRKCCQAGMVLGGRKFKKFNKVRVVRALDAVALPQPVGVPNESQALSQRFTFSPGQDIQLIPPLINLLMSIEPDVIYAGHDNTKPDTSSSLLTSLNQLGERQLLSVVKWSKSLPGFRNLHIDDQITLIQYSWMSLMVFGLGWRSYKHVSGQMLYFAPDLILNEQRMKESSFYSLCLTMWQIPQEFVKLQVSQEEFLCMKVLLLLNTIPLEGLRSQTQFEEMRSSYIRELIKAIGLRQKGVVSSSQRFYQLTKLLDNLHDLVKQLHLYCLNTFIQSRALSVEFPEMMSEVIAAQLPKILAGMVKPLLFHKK

Androgen receptor [3] = target: T3, Androgen receptor (Homo sapiens, UniProt P10275)
T3 sequence (P10275 whole entry): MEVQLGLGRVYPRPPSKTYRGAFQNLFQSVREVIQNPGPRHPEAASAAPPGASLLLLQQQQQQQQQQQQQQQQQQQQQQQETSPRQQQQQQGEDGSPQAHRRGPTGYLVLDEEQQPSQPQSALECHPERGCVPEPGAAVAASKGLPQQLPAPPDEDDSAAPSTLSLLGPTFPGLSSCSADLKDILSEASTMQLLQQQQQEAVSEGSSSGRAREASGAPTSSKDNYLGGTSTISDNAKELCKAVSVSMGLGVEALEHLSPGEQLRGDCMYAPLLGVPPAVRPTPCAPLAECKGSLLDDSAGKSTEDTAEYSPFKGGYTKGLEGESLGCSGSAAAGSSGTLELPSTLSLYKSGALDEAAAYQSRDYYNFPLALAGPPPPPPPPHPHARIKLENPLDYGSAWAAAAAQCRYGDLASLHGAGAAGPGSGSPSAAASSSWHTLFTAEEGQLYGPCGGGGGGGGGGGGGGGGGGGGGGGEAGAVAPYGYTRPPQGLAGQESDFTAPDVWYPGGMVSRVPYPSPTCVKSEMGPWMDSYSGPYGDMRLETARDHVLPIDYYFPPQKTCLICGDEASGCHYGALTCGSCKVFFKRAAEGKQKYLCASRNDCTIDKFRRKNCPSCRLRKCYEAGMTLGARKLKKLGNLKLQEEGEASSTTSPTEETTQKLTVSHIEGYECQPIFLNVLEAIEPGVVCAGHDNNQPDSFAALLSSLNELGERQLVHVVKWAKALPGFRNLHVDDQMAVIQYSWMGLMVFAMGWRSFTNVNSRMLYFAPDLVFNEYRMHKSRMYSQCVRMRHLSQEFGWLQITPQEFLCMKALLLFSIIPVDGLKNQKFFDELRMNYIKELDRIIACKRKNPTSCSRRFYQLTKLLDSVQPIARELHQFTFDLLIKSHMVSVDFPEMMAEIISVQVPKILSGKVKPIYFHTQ

Glucocorticoid receptor [4] = target: T4, Glucocorticoid receptor (Homo sapiens, UniProt P04150)
T4 sequence (P04150 whole entry): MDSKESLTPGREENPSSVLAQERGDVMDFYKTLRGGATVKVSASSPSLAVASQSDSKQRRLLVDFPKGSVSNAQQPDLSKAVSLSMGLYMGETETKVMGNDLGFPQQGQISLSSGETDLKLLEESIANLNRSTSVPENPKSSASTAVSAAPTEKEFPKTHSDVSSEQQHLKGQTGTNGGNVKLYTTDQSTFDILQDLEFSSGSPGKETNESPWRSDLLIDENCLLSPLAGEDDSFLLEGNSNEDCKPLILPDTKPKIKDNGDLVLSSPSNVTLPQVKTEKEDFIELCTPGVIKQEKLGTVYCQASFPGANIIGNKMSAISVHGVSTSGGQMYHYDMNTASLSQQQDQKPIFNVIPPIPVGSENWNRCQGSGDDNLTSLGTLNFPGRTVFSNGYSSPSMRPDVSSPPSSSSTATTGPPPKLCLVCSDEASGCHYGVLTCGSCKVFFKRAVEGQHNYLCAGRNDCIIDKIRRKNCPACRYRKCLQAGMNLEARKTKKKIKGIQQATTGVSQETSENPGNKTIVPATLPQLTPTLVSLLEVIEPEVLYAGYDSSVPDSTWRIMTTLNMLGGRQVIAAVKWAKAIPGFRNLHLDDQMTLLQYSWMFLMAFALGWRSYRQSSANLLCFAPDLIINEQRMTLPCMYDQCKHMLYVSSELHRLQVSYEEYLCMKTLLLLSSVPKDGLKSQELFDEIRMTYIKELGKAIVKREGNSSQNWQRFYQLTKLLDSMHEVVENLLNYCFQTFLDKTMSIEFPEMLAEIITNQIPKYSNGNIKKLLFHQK

Glucocorticoid receptor [5] = target: T4, Glucocorticoid receptor; remark: listed apart in the source
Progesterone receptor [6] = target: T2, Progesterone receptor; assay: The binding affinity on Human progesterone receptor (hPR-A) using progesterone as radioligand.
Androgen receptor [7] = target: T3, Androgen receptor; remark: listed apart in the source
Progesterone receptor [8] = target: T2, Progesterone receptor; assay: Agonistic activity to the human progesterone receptor (hPR)assayed in CV-1 cells in cotransfection assay.; type: functional, cell-based
[9] = target: T5, Progesterone receptor (Homo sapiens) (UniProt P06401); assay: Human progesterone receptor (hPR) antagonist efficacy was determined as a function (%) of maximal inhibition of progesterone at EC50 value.; type: functional
T5 sequence (whole entry): T2 sequence (P06401 whole entry)
Procedure, shortened: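 hPR antagonist-mode cotransfection in CV-1 cells transiently transfected by calcium phosphate coprecipitation with hPR plasmid, MTV-LUC reporter, pRS-β-Gal and filler DNA. […] Values come from one, two, or at least three experiments in triplicate.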

[10] = target: T5, Progesterone receptor (Homo sapiens); assay: Agonist efficacy for human progesterone receptor (hPR) was compared to that of progesterone (100%); type: functional
Procedure, shortened: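 Cotransfection assay in CV-1 cells transiently transfected by calcium phosphate coprecipitation with hPR plasmid, MTV-LUC reporter, pRS-β-Gal and filler DNA. Full dose–response curves from 10^-12 to 10^-5 M were run. […] Values are the mean of at least three experiments with triplicate determinations, or of two experiments, or a single experiment.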

Glucocorticoid receptor [11] = target: T4, Glucocorticoid receptor; assay: Agonist activity against Human glucocorticoid receptor(hGR) expressed in CV-1 cells; type: functional, cell-based

| IC50 [1] [nM] | IC50 (Progesterone receptor [2]) [nM] | IC50 (Androgen receptor [3]) [nM] | IC50 (Glucocorticoid receptor [4]) [nM] | Ki (Glucocorticoid receptor [5]) [nM] | Ki (Progesterone receptor [6]) [nM] | Ki (Androgen receptor [7]) [nM] | EC50 (Progesterone receptor [8]) [nM] | Efficacy [9] [%] | Efficacy [10] [%] | EC50 (Glucocorticoid receptor [11]) [nM] | SMILES |
| --- | --- | --- | --- | --- | --- | --- | --- | --- | --- | --- | --- |
| – | 71 | – | – | – | 13.8 | – | 1700 | 86 | 21 | – | CC1=CC(C)(C)Nc2ccc3c(c21)C(c1cccc(Br)n1)Oc1ccccc1-3 (stereo unspecified) |
| – | 342 | – | – | – | 5.3 | – | 8 | 77 | 28 | – | CC1=CC(C)(C)Nc2ccc3c(c21)C(c1ccc(F)cc1)Oc1ccccc1-3 (stereo unspecified) |
| – | 4600 | – | – | – | 6.8 | – | 25 | 56 | 60 | – | CC1=CC(C)(C)Nc2ccc3c(c21)C(c1ccc(F)c(C(F)(F)F)c1)Oc1ccccc1-3 (stereo unspecified) |
| 1200 | – | – | – | 13.2 | – | – | – | – | – | 10 | CC(=O)O[C@]1(C(C)=O)CC[C@H]2[C@@H]3C[C@H](C)C4=CC(=O)CC[C@]4(C)[C@H]3CC[C@@]21C [MEDROXYPROGESTERONE ACETATE] |
| – | 105 | – | – | – | 13.3 | – | > 10000 | 65 | < 20 | – | COc1ccc(C2Oc3ccccc3-c3ccc4c(c32)C(C)=CC(C)(C)N4)cc1 (stereo unspecified) |
| – | 132 | – | – | – | 8.8 | – | > 10000 | 68 | < 20 | – | CC(=O)c1ccc(C2Oc3ccccc3-c3ccc4c(c32)C(C)=CC(C)(C)N4)cc1 (stereo unspecified) |

The remaining lines, values behind:

| SMILES | IC50 [1] [nM] | IC50 (Progesterone receptor [2]) [nM] | IC50 (Androgen receptor [3]) [nM] | IC50 (Glucocorticoid receptor [4]) [nM] | Ki (Glucocorticoid receptor [5]) [nM] | Ki (Progesterone receptor [6]) [nM] | Ki (Androgen receptor [7]) [nM] | EC50 (Progesterone receptor [8]) [nM] | Efficacy [9] [%] | Efficacy [10] [%] | EC50 (Glucocorticoid receptor [11]) [nM] |
| --- | --- | --- | --- | --- | --- | --- | --- | --- | --- | --- | --- |
| CC1=CC(C)(C)Nc2ccc3c(c21)C(c1ccccc1)Oc1ccccc1-3 (stereo unspecified) | 354 | 290 | 745 | 226 | 154 | 3.6 | 1860 | 156 | – | – | – |
| CC1=CC(C)(C)Nc2ccc3c(c21)C(c1ccc(Br)nc1)Oc1ccccc1-3 (stereo unspecified) | – | 54 | – | – | – | 3.9 | – | 3900 | 86 | 24 | – |
| CC1=CC(C)(C)Nc2ccc3c(c21)C(c1cc(F)cc(Br)c1)Oc1ccccc1-3 (stereo unspecified) | – | 1210 | – | – | – | 2.4 | – | 27 | 65 | 49 | – |
| CC1=CC(C)(C)Nc2ccc3c(c21)C(c1ccc(C(F)(F)F)cc1)Oc1ccccc1-3 (stereo unspecified) | – | 150 | – | – | – | 10.8 | – | 33 | 49 | 35 | – |
| CC1=CC(C)(C)Nc2ccc3c(c21)C(c1cccc(F)c1)Oc1ccccc1-3 (stereo unspecified) | – | 150 | – | – | – | 0.69 | – | 8 | 74 | 48 | – |
